The values below come from ChEMBL document CHEMBL1155793, “Phenyl phosphotriester derivatives of AZT: variations upon the SATE moiety” (Bioorg Med Chem, 2008).

The test system of series [1] is Human immunodeficiency virus 1. Put plainly: Antiviral activity against HIV1 infected human CEM-SS cells. The conditions noted are these: Human immunodeficiency virus 1, CEM-SS. In kind it is functional, organism-based.
Series [2] can be described thus: Cytotoxicity against human CEM-SS cells. In kind it is cell-based.
The test system of series [3] is Human immunodeficiency virus 1. The experiment in a line: Antiviral activity against HIV1 infected human MT4 cells. In kind it is functional, organism-based. The conditions noted are these: Human immunodeficiency virus 1, MT4.
Series [4] in a line: Cytotoxicity against human MT4 cells. In kind it is cell-based.
Series [5] relates to Human immunodeficiency virus 1. The experiment in a line: Antiviral activity against HIV1 infected human thymidine kinase-deficient CEM cells. In kind it is functional, organism-based. The conditions noted are these: Human immunodeficiency virus 1, CCRF-CEM.
A short description of series [6]: Cytotoxicity against human thymidine kinase-deficient CEM cells. In kind it is cell-based, CCRF-CEM.
Series [7] is described as follows: Lipophilicity, log P of the compound. Particulars: octanol/water. The class given is physicochemical. The essentials: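 Log P values were calculated with software, not measured experimentally.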
The nature of series [8]: Stability in human CEM-SS cell culture medium. In kind it is ADME, cell-based. The essentials: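 Compound at an initial 50 µM was incubated in culture medium of 90% RPMI 1640 plus 10% fetal calf serum, heat-inactivated 30 min at 56 °C. Analysis was by on-line ISRP-cleaning HPLC (0–80% acetonitrile in 20 mM TEAA pH 6.9, 267 nm) with HPLC/MS or co-injection identification. Half-lives came from pseudo-first-order exponential fits. Mean of three experiments.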

Series [9] in a line: Stability in human CEM-SS cell extracts. In kind it is ADME, cell-based. An outline of the steps:
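CEM-SS cell extracts were incubated with compound at an initial 50 µM. Samples were analysed by on-line ISRP-cleaning HPLC (0–80% acetonitrile gradient in 20 mM TEAA pH 6.9, detection 267 nm), with metabolites identified by HPLC/MS or co-injection. Half-lives came from pseudo-first-order mono- or polyexponential regression. Mean of three experiments.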

Series [10] can be described thus: Chemical stability in water at pH 6.8. In kind it is physicochemical. The essentials: (§1)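 Compound at an initial 50 µM was incubated in water (pH 6.8) or RPMI 1640 (pH 7.5). Samples were analysed by on-line ISRP-cleaning HPLC: TEAA 20 mM pH 6.9 wash, then 0–80% acetonitrile gradient, UV 267 nm. Products were identified by HPLC/MS or co-injection. Half-lives came from pseudo-first-order mono- or polyexponential fits of peak areas. Mean of two experiments.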

Series [11] in a line: Chemical stability in RPMI1640 medium at pH 7.5. In kind it is physicochemical. An outline of the steps:
as §1

Series [12] in a line: Aqueous solubility of the compound. In kind it is physicochemical.

≈ marks a conversion by molar mass, not a printed value.

As for `Cc1cn([C@H]2C[C@H](N=[N+]=[N-])[C@@H](COP(=O)(OCCSC(=O)[C@@H](N)C(C)C)Oc3ccccc3)O2)c(=O)[nH]c1=O` (stereo partly specified), the EC50 in series [1] is 1 nM; in series [3] it was 4 nM; in [5] it was 81000 nM. In addition, the CC50 in series [2], in [4] and in [6] was over 120000 nM in each case. For the same compound, the logP in series [7] (read-out: logP) was 2. In addition, the half-life was under 0.0167 h in series [8], under 0.0167 h in [9], 1820 h in series [10] and under 0.0167 h in series [11].
For `Cc1cn([C@H]2C[C@H](N=[N+]=[N-])[C@@H](COP(=O)(OCCSC(=O)C(C)(C)CO)Oc3ccccc3)O2)c(=O)[nH]c1=O` (stereo partly specified), the EC50 turned out to be 6 nM in series [1], 30 nM in [3] and 3900 nM in series [5]. In addition, the CC50 in series [2], in series [4] and in [6] was over 130000 nM throughout. The logP in series [7] (read-out: logP) came to 2. The results for the half-life in series [8] and in series [9] were 331 h and 14.8 h, respectively. Also, the solubility in series [12] was found to be 6640 µg/mL (≈ 11.4 mM).
Turning to `Cc1cn([C@H]2C[C@H](N=[N+]=[N-])[C@@H](COP(=O)(OCCSC(=O)C(C)(CO)CO)Oc3ccccc3)O2)c(=O)[nH]c1=O` (stereo partly specified), the EC50 in [1] is 12 nM; in series [3] it was 74 nM; in series [5], over 100000 nM. Moreover, the CC50 in series [2], in series [4] and in series [6] was over 150000 nM throughout. The logP in series [7] (read-out: logP) stood at 2. Further, the figures for the half-life in [8] and in series [9] were 211 h and 178 h, respectively. In series [12], this compound registered a solubility of 60600 µg/mL (≈ 101 mM).
As to `Cc1cn([C@H]2C[C@H](N=[N+]=[N-])[C@@H](COP(=O)(OCCSC(=O)C(C)(C)C)Oc3ccccc3)O2)c(=O)[nH]c1=O` (stereo partly specified), the EC50 is 15 nM in series [1], 810 nM in series [3] and 450 nM in series [5]. Also, the CC50 in series [2], in [4] and in series [6] was over 10000 nM each time. Besides, the logP in [7] was 2. Besides, the half-life in series [8] is 607 h; in series [9], 1.5 h. The same compound showed a solubility in [12] of 57 µg/mL (≈ 0.1 mM).
With `Cc1cn([C@H]2C[C@H](N=[N+]=[N-])[C@@H](COP(=O)(OCCSC(=O)C(C)(C)NC(=O)OC(C)(C)C)Oc3ccccc3)O2)c(=O)[nH]c1=O` (stereo partly specified), the half-life in series [8] is 338 h; in [9], 40.8 h; in series [10] it was over 480 h; in series [11], over 288 h.
The matching figures for `Cc1cn([C@H]2C[C@H](N=[N+]=[N-])[C@@H](COP(=O)(OCCSC(=O)[C@@H](NC(=O)OC(C)(C)C)C(C)C)Oc3ccccc3)O2)c(=O)[nH]c1=O` (stereo partly specified): 197 h, 106 h, over 960 h and over 216 h.
For the compound `Cc1cn([C@H]2C[C@H](N=[N+]=[N-])[C@@H](COP(=O)(OCCSC(=O)C(C)(C)N)Oc3ccccc3)O2)c(=O)[nH]c1=O` (stereo partly specified), the EC50 came to 9 nM in series [1], 54 nM in series [3] and 90000 nM in series [5]. The CC50 in [2], in series [4] and in [6] was over 120000 nM in each case. The logP in [7] (read-out: logP) amounted to 2. The half-life in [8] was under 0.0167 h; in [9], 0.133 h; in series [10], over 144 h; in [11] it was 0.1 h.
With `Cc1cn([C@H]2C[C@H](N=[N+]=[N-])[C@@H](CO)O2)c(=O)[nH]c1=O` [ZIDOVUDINE], the figures for the EC50 in series [1], in [3] and in series [5] were 3 nM, 15 nM and over 100000 nM, respectively. Moreover, the CC50 in series [2], in [4] and in [6] was over 100000 nM in each case.

One may read the EC50 as the midpoint of the concentration-response curve. A high value points to a need for much substance. Usually CC50 stands for the concentration that lowers cell viability or growth by half. A lower CC50 goes with harm at low concentration. By logP is commonly meant a log measure of how a compound divides between an organic and an aqueous phase. For orientation: half-life means the time in which the quantity being followed falls by half. Read a high half-life as slow loss. Broadly, the solubility is the dissolved amount per volume that the medium holds.
